Laboratory results from ChEMBL document CHEMBL2163267, “Novel N-linked aminopiperidine inhibitors of bacterial topoisomerase type II with reduced pK(a): antibacterial agents with an improved safety profile” (J Med Chem, 2012).
≈ marks a conversion by molar mass, not a printed value.

Legend:
[1] = Intrinsic clearance in Wistar Han rat hepatocytes measured per 10^6 cells; type: ADME, cell-based, Hepatocyte; conditions: read-out: CLH
[2] = Oral bioavailability in Wistar Han rat at 10 mg/kg; type: ADME, organism-based; conditions: in vivo
Method in brief: (§1)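 Bioavailability from a 10 mg/kg oral dose, by gavage in rats (groups of three) or orally in male beagle dogs (n = 3). Plasma sampled serially over time (dogs 0 to 24 h). Levels measured by LC-MS/MS and referenced to iv dosing. Parameters from non-compartmental analysis.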

[3] = tested on: Cavia porcellus; test: Cardiotoxicity in iv dosed guinea pig assessed as MAPD90 prolongation at 16 uM free plasma concentration; type: toxicity, organism-based; conditions: in vivo
Method in brief: (§2)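 Male guinea pigs anaesthetized with Nembutal, tracheotomized and mechanically ventilated. Compound given iv in two 17 min infusion periods with cardiac pacing. Monophasic action potential recorded continuously and MAPD90 taken. Blood drawn at each dose level for plasma concentration. Vehicle controls run in separate cohorts; n = 6.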

[4] = Octanol-phosphate buffer partition coefficient, log D of the compound at pH 7.4 by shake flask method; type: physicochemical
Method in brief: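 Shake-flask partition between n-octanol and 10 mM phosphate buffer at pH 7.4. Shaken 1 h at 1200 rpm to reach equilibrium. Phases analysed by LC/UV, with MS for mass confirmation.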

[5] = Volume of distribution in Beagle dog at 3 mg/kg, iv administered as bolus dose and 10 mg/kg, po; type: ADME, organism-based, Canis lupus familiaris; conditions: in vivo
[6] = Dissociation constant, pKa of the compound by pH metric assay; type: physicochemical
Method in brief: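 pH-metric titration on an automated titrator, run in triplicate. Accuracy about 0.02 log units.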

[7] = AUC in Wistar Han rat at 3 mg/kg, iv administered as bolus dose; type: ADME, organism-based; design: dose 3 mg/kg, route intravenous; conditions: plasma
Method in brief: (§3)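 Single iv dose (3 mg/kg bolus, or 10 mg/kg infusion, per line). Rats in groups of three, bolus via cannulated jugular vein. Male beagle dogs (n = 3), iv as 15 min infusion, sampled 0 to 24 h. Serial whole-blood samples taken at time intervals. Plasma levels measured by LC-MS/MS. Parameters estimated by non-compartmental analysis.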

[8] = Volume of distribution in Wistar Han rat at 3 mg/kg, iv administered as bolus dose and 10 mg/kg, po; type: ADME, organism-based; conditions: in vivo; method in brief: as §3
[9] = Intrinsic clearance in Beagle dog hepatocytes measured per 10^6 cells; type: ADME, cell-based, Canis lupus familiaris, Hepatocyte; conditions: read-out: CLH
[10] = Oral bioavailability in Beagle dog at 10 mg/kg; type: ADME, organism-based, Canis lupus familiaris; conditions: in vivo; method in brief: as §1
[11] = Half life in Wistar Han rat at 3 mg/kg, iv administered as bolus dose and 10 mg/kg, po; type: ADME, organism-based; conditions: in vivo; method in brief: as §3
[12] = tested on: Staphylococcus aureus; test: Antibacterial activity against methicillin-susceptible Staphylococcus aureus after 18 to 24 hrs by CLSI broth microdilution method; type: functional
[13] = target: T1, Voltage-gated inwardly rectifying potassium channel KCNH2 (Homo sapiens, UniProt Q12809); test: Inhibition of human ERG by Ionworks assay
[14] = Inhibition of Escherichia coli DNA topoisomerase 4 subunit ParC/DNA topoisomerase 4 subunit ParE ATPase activity after 24 hrs by malachite green staining-based colorimetric assay
[15] = Fraction unbound in human plasma at 10 uM by equilibrium dialysis method; type: ADME, cell-free
Method in brief: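 Equilibrium dialysis. Compound at 10 μM in the plasma (donor) chamber against phosphate buffer, rotated at 37 °C for 16 h. Drug in the plasma and buffer samples quantified by LC-MS/MS after methanol protein precipitation with internal standard. Standard curve 10 nM to 10 μM.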

[16] = target: T1, Voltage-gated inwardly rectifying potassium channel KCNH2; test: Displacement of [3H]-astemizole from human ERG expressed in HEK293 cells after 60 mins by liquid scintillation counter; type: cell-based
[17] = Clearance in Beagle dog at 3 mg/kg, iv administered as bolus dose and 10 mg/kg, po; type: ADME, organism-based, Canis lupus familiaris; conditions: in vivo
[18] = AUC in Beagle dog at 3 mg/kg, iv administered as bolus dose; type: ADME, organism-based, Canis lupus familiaris; design: dose 3 mg/kg, route intravenous; conditions: plasma
[19] = Clearance in Wistar Han rat at 3 mg/kg, iv administered as bolus dose and 10 mg/kg, po; type: ADME, organism-based; conditions: in vivo; method in brief: as §3
[20] = Half life in Beagle dog at 3 mg/kg, iv administered as bolus dose and 10 mg/kg, po; type: ADME, organism-based, Canis lupus familiaris; conditions: in vivo
[21] = tested on: Streptococcus pneumoniae; test: Antibacterial activity against penicillin-susceptible Streptococcus pneumoniae D39 after 18 to 24 hrs by CLSI broth microdilution method; type: functional
[22] = tested on: Escherichia coli; test: Antibacterial activity against Escherichia coli W3110 after 18 to 24 hrs by CLSI broth microdilution method; type: functional
[23] = tested on: Pseudomonas aeruginosa; test: Antibacterial activity against Pseudomonas aeruginosa PAO1 after 18 to 24 hrs by CLSI broth microdilution method; type: functional
[24] = tested on: Cavia porcellus; test: Cardiotoxicity in iv dosed guinea pig assessed as change in MAPD90 at 67 uM total plasma concentration; type: toxicity, organism-based; conditions: in vivo; method in brief: as §2
[25] = tested on: Staphylococcus aureus; test: Antibacterial activity against methicillin-resistant Staphylococcus aureus ARC 1692 in ABT-treated CD1 mouse neutropenic thigh infection model assessed as reduction in log10 CFU per gram of thigh at 60 mg/kg/day, ip qd starting 2 hrs post-infection measured after 24 hrs; type: functional; conditions: route intraperitoneal
[26] = tested on: Rattus norvegicus; test: Volume of distribution in Wistar Han rat at 10 mg/kg, iv administered as infusion and po; type: ADME, organism-based; design: dose 10 mg/kg, route oral; conditions: in vivo; method in brief: as §3
[27] = Intrinsic clearance in human hepatocytes measured per 10^6 cells; type: ADME, cell-based, Hepatocyte; conditions: read-out: CLH
[28] = AUC in Beagle dog at 10 mg/kg, iv administered as infusion; type: ADME, organism-based, Canis lupus familiaris; design: dose 10 mg/kg, route intravenous; conditions: plasma; method in brief: as §3
[29] = tested on: Staphylococcus aureus; test: Antibacterial activity against linezolid-resistant Staphylococcus aureus ARC 3583 after 18 to 24 hrs by CLSI broth microdilution method; type: functional
Method in brief: (§4)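 CLSI broth microdilution in Mueller Hinton Broth 2. Inocula prepared from blood agar plates grown at 35 °C for 18–24 h. Compound in DMSO, 2% DMSO final, 11 doubling dilutions from 64 to 0.06 μg/mL. Plates read at 620 nm.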

[30] = tested on: Staphylococcus aureus; test: Antibacterial activity against community acquired methicillin-resistant Staphylococcus aureus ARC 3189 after 18 to 24 hrs by CLSI broth microdilution method; type: functional; method in brief: as §4
[31] = tested on: Mus musculus; test: AUC (infinity) in CD1 mouse infected with methicillin-resistant Staphylococcus aureus ARC 1692 at 40 mg/kg/day, ip; type: ADME, organism-based, Plasma; design: dose 40 mg/kg/day, time infinity, route intraperitoneal; conditions: in vivo
[32] = tested on: Mus musculus; test: AUC (infinity) in CD1 mouse infected with methicillin-resistant Staphylococcus aureus ARC 1692 at 60 mg/kg/day, ip; type: ADME, organism-based, Plasma; design: dose 60 mg/kg/day, time infinity, route intraperitoneal; conditions: in vivo
[33] = Half life in Wistar Han rat at 10 mg/kg, iv administered as infusion and po; type: ADME, organism-based; design: dose 10 mg/kg, route oral; conditions: in vivo
[34] = Half life in Beagle dog at 10 mg/kg, iv administered as infusion and po; type: ADME, organism-based, Canis lupus familiaris; design: dose 10 mg/kg, route oral; conditions: in vivo
[35] = tested on: Mus musculus; test: AUC (infinity) in CD1 mouse infected with methicillin-resistant Staphylococcus aureus ARC 1692 at 20 mg/kg/day, ip; type: ADME, organism-based, Plasma; design: dose 20 mg/kg/day, time infinity, route intraperitoneal; conditions: in vivo
[36] = AUC in Wistar Han rat at 10 mg/kg, iv administered as infusion; type: ADME, organism-based; design: dose 10 mg/kg, route intravenous; conditions: plasma; method in brief: as §3
[37] = tested on: Staphylococcus aureus; test: Antibacterial activity against hospital acquired methicillin-resistant Staphylococcus aureus ARC 1692 after 18 to 24 hrs by CLSI broth microdilution method; type: functional; method in brief: as §4
[38] = tested on: Staphylococcus aureus; test: Antibacterial activity against methicillin-resistant Staphylococcus aureus ARC 1692 in ABT-treated CD1 mouse neutropenic thigh infection model assessed as reduction in log10 CFU per gram of thigh at 20 mg/kg/day, ip qd starting 2 hrs post-infection measured after 24 hrs; type: functional; conditions: route intraperitoneal
[39] = tested on: Staphylococcus aureus; test: Antibacterial activity against methicillin-resistant Staphylococcus aureus ARC 1692 in ABT-treated CD1 mouse neutropenic thigh infection model assessed as reduction in log10 CFU per gram of thigh at 40 mg/kg/day, ip qd starting 2 hrs post-infection measured after 24 hrs; type: functional; conditions: route intraperitoneal
[40] = tested on: Canis familiaris; test: Volume of distribution in Beagle dog at 10 mg/kg, iv administered as infusion and po; type: ADME, organism-based, Canis lupus familiaris; design: dose 10 mg/kg, route oral; conditions: in vivo; method in brief: as §3
[41] = tested on: Staphylococcus aureus; test: Antibacterial activity against vancomycin-resistant Staphylococcus aureus ARC 3186 after 18 to 24 hrs by CLSI broth microdilution method; type: functional; method in brief: as §4

T1 sequence (Q12809 whole entry): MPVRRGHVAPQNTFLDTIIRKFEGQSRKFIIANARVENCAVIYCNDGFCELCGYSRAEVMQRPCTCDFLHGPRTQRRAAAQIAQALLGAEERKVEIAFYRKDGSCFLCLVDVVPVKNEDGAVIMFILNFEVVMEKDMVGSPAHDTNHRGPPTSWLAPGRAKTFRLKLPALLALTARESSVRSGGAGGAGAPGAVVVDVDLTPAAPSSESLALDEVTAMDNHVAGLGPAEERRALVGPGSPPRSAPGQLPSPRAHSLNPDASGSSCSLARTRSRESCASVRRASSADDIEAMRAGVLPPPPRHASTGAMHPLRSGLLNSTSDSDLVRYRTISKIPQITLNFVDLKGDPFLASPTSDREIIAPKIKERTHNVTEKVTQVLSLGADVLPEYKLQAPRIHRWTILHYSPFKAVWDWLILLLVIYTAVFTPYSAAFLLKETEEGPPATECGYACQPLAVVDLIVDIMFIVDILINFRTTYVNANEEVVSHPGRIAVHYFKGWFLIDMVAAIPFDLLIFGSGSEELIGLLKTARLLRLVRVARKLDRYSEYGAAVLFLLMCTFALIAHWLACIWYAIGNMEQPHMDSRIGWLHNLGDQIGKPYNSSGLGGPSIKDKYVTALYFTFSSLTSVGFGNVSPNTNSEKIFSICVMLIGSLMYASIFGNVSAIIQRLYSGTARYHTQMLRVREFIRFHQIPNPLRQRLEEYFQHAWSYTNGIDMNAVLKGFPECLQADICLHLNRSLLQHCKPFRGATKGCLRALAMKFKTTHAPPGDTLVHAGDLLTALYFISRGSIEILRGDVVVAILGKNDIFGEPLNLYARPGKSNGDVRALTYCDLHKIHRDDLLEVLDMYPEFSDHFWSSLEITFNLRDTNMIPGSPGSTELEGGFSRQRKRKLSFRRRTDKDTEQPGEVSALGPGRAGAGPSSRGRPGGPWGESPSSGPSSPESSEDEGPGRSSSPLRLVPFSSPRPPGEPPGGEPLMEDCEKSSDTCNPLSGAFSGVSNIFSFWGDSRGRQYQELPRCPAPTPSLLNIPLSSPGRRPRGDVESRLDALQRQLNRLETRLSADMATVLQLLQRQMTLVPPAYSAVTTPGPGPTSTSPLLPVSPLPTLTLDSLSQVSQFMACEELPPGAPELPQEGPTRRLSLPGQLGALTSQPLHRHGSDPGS

Row | Structure (SMILES) | hepatocyte CLint [1] [µL/min/1e6 cells] | bioavailability [2] [%] | logD [4] | Vd [5] [L/kg] | pKa [6] | AUC [7] [ng·h/mL] | Vd [8] [L/kg] | hepatocyte CLint [9] [µL/min/1e6 cells] | bioavailability [10] [%] | MIC [12] [µg/mL] | IC50 [13] [µM] | IC50 [14] [µM] | fraction unbound at 10 µM [15] | IC50 [16] [µM] | clearance [17] [mL/min/kg] | AUC [18] [ng·h/mL] | clearance [19] [mL/min/kg] | MIC [21] [µg/mL] | MIC [22] [µg/mL] | MIC [23] [µg/mL] | other results
1 | N#Cc1ccc2ccc(=O)n(CCN3CCC(NCc4cc5c(cn4)OCCO5)CC3)c2c1 | 42 | 31 | 0.68 | 8 | 8.27 | 370 | 21 | 1.8 | 72 | 0.03 (≈ 0.0673 µM) | 44 | 0.0032 | 0.28 | 39 | 18 | 2600 | 127 | 0.08 (≈ 0.18 µM) | 0.5 (≈ 1.12 µM) | > 8 | Activity [3]: > 10%; half-life [11]: 3 h; half-life [20]: 8.4 h
2 | COc1ccc2ncc(=O)n(CCN3CCC(NCc4ccc5c(n4)NC(=O)CO5)CC3)c2c1 | 26 | – | 0.6 | 2 | 8.42 | 190 | 23 | < 1 | – | 0.03 (≈ 0.0646 µM) | – | 0.0022 | 0.26 | – | 8.5 | 6800 | 252 | 0.08 (≈ 0.172 µM) | 0.13 (≈ 0.28 µM) | 1 (≈ 2.15 µM) | –
3 | N#Cc1ccc2ccc(=O)n(CCN3CC[C@H](NCc4cc5c(cn4)OCCO5)[C@H](F)C3)c2c1 | 13 | 18 | 0.96 | – | 7.03 | – | – | 4.5 | 60 | 0.06 (≈ 0.129 µM) | 233 | 0.048 | 0.25 | > 200 | – | – | – | 0.13 (≈ 0.28 µM) | 4 (≈ 8.63 µM) | > 8 | Activity [24]: Non-toxic; log10cfu [25]: 1.5; Vd [26]: 3 L/kg; hepatocyte CLint [27]: 5.2 µL/min/1e6 cells; AUC [28]: 27000 ng·h/mL; MIC [29]: 0.125 µg/mL (≈ 0.27 µM); MIC [30]: 0.06 µg/mL (≈ 0.129 µM); AUC [31]: 37 µg/h/mL; AUC [32]: 53 µg/h/mL; half-life [33]: 0.9 h; half-life [34]: 3.4 h; AUC [35]: 18 µg/h/mL; AUC [36]: 3100 ng·h/mL; MIC [37]: 0.125 µg/mL (≈ 0.27 µM); log10cfu [38]: 0.1; log10cfu [39]: 1; Vd [40]: 1.5 L/kg; MIC [41]: 0.015 µg/mL (≈ 0.0324 µM)
4 | N#Cc1ccc2ccc(=O)n(CCN3CC[C@@H](NCc4cc5c(cn4)OCCO5)[C@@H](F)C3)c2c1 | – | – | 0.97 | – | – | – | – | – | – | 0.13 (≈ 0.28 µM) | 199 | 0.06 | 0.2 | > 200 | – | – | – | 0.13 (≈ 0.28 µM) | 4 (≈ 8.63 µM) | > 8 | –
